Reference: ChEMBL document CHEMBL2150950, “Effect of 4-aryl-2-methyl-5-nitro-1,4-dihydropyridine-3-carboxylates on the guinea pig papillary muscle and isolated human vena saphena magna that is used for coronary artery bypass grafting” (2011)
Active and inactive are the calls of the source. The rule behind the calls is not given here.

Tests used:
[1] = Ionotropic effect in guinea pig right ventricle papillary muscles assessed as contraction force at 10^-5 M by force transduction assay relative to untreated control (reference value: 100%) in presence of 1 x 10^-6 M IKr channel blocker Sotalol; format: functional, Cavia porcellus, Heart right ventricle
[2] = (§1) Ionotropic effect in guinea pig ventricle papillary muscles assessed as lengthening of 50% repolarized cardiac action potential duration time at 10^-4 M by microelectrode technique relative to untreated control (reference value: 180 to 192 APD50 ms) in presence of 2 x 10^-5 M KATP channel blocker glibenclamide; format: functional, Cavia porcellus
[3] = Ionotropic effect in guinea pig right ventricle papillary muscles assessed as contraction force at 10^-4 M by force transduction assay relative to untreated control (reference value: 100%) in presence of 3.1 x 10^-6 M inward rectifier current blocker BaCl2; format: functional, Cavia porcellus, Heart right ventricle
[4] = Ionotropic effect in guinea pig right ventricle papillary muscles assessed as contraction force at 10^-5 M by force transduction assay relative to untreated control (reference value: 100%) in presence of 3.1 x 10^-6 M inward rectifier current blocker BaCl2; format: functional, Cavia porcellus, Heart right ventricle
[5] = Ionotropic effect in guinea pig right ventricle papillary muscles assessed as contraction force at 10^-5 M by force transduction assay relative to untreated control (reference value: 100%); format: functional, Cavia porcellus, Papillary muscle
[6] = Vasodilatory activity in human vena saphena magna assessed as reduction in phenylephrine-induced smooth muscle contraction at 10 uM; format: functional
How it was run: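 Saphenous vein rings came from 37 CABG patients. They were bathed in Tyrode's solution (mM: NaCl 137, KCl 5.4, CaCl2 1.8, MgCl2 0.9, Tris HCl 10, glucose 5; pH 7.4), equilibrated 45–60 min and washed every 15 min. Rings were precontracted with 10^-4 M phenylephrine, then given cumulative test agent at 10^-7 to 10^-4 M. Isometric relaxation was recorded, as means ± SE.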

[7] = (§2) Ionotropic effect in guinea pig ventricle papillary muscles assessed as lengthening of 25% repolarized cardiac action potential duration time at 10^-7 M by microelectrode technique relative to untreated control (reference value: 120 to 131 APD25 ms) in presence of 3.1 x 10^-6 M inward rectifier current blocker BaCl2; format: functional, Cavia porcellus
[8] = as §2, with “10^-5” for “10^-7”; format: functional, Cavia porcellus
[9] = as §1, with “10^-7” for “10^-4”; format: functional, Cavia porcellus
[10] = as §1, with “at 10^-7” for “at 10^-4”, “of 1” for “of 2”, “x 10^-6” for “x 10^-5”, “M IKr” for “M KATP”, “blocker Sotalol” for “blocker glibenclamide”; format: functional, Cavia porcellus
[11] = Ionotropic effect in guinea pig ventricle papillary muscles assessed as lengthening of 90% repolarized cardiac action potential duration time at 10^-7 M by microelectrode technique relative to untreated control (reference value: 132 to 176 APD50 ms); format: functional, Cavia porcellus, Papillary muscle
[12] = Ionotropic effect in guinea pig right ventricle papillary muscles assessed as contraction force at 10^-7 M by force transduction assay relative to untreated control (reference value: 100%) in presence of 3.1 x 10^-6 M inward rectifier current blocker BaCl2; format: functional, Cavia porcellus, Heart right ventricle
[13] = Ionotropic effect in guinea pig ventricle papillary muscles assessed as lengthening of 50% repolarized cardiac action potential duration time at 10^-4 M by microelectrode technique relative to untreated control (reference value: 132 to 176 APD50 ms); format: functional, Cavia porcellus, Papillary muscle
[14] = Ionotropic effect in guinea pig ventricle papillary muscles assessed as lengthening of 10% repolarized cardiac action potential duration time at 10^-4 M by microelectrode technique relative to untreated control (reference value: 37 to 47 APD10 ms); format: functional, Cavia porcellus, Papillary muscle
[15] = Ionotropic effect in guinea pig right ventricle papillary muscles assessed as contraction force at 10^-7 M by force transduction assay relative to untreated control (reference value: 100%) in presence of 2 x 10^-5 M KATP channel blocker glibenclamide; format: functional, Cavia porcellus, Heart right ventricle
[16] = as §2, with “10%” for “25%”, “52” for “120”, “54 APD10” for “131 APD25”; format: functional, Cavia porcellus
[17] = as §1, with “10^-5” for “10^-4”; format: functional, Cavia porcellus
[18] = Ionotropic effect in guinea pig ventricle papillary muscles assessed as lengthening of 90% repolarized cardiac action potential duration time at 10^-4 M by microelectrode technique relative to untreated control (reference value: 209 to 222 APD50 ms) in presence of 1 x 10^-6 M IKr channel blocker Sotalol; format: functional, Cavia porcellus
[19] = Ionotropic effect in guinea pig ventricle papillary muscles assessed as lengthening of 25% repolarized cardiac action potential duration time at 10^-4 M by microelectrode technique relative to untreated control (reference value: 84 to 104 APD25 ms); format: functional, Cavia porcellus, Papillary muscle
[20] = Ionotropic effect in guinea pig ventricle papillary muscles assessed as lengthening of 90% repolarized cardiac action potential duration time at 10^-6 M by microelectrode technique relative to untreated control (reference value: 132 to 176 APD50 ms); format: functional, Cavia porcellus, Papillary muscle
[21] = Ionotropic effect in guinea pig right ventricle papillary muscles assessed as contraction force at 10^-4 M by force transduction assay relative to untreated control (reference value: 100%) in presence of 2 x 10^-5 M KATP channel blocker glibenclamide; format: functional, Cavia porcellus, Heart right ventricle

CCCOCCOC(=O)C1=C(C)NC=C([N+](=O)[O-])C1c1ccccc1OC(F)F (stereo unspecified)
Activity [1]: 100.2% | Time [2]: 247 ms | Activity [3]: 204.5% | Activity [4]: 193% | Activity [5]: 134% | Activity [6]: Active | Time [7]: 146.5 ms | Time [8]: 155 ms | Time [9]: 209 ms | Time [10]: 195 ms | Time [11]: 221.6 ms | Activity [12]: 111.4% | Time [13]: 222 ms | Time [14]: 55.5 ms | Activity [15]: 103% | Time [16]: 64.3 ms | Time [17]: 235 ms | Time [18]: 250.8 ms | Time [19]: 146.9 ms | Time [20]: 229 ms | Activity [21]: 211%
